From PubChem
An excerpt weighted towards active compounds, which were near 1.9% of everything screened.
Yeast superoxide = yeast age-related superoxide inhibition as caloric restriction mimetic. S. cerevisiae aged cells, superoxide DHE fluorescence; hits give low values. superoxide response (% of plate mean), % at 10 µM. hit rate 0.18% among 330,000;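 active = superoxide response under a set limit, about three screen SD below normal, cut at about 65% in these data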;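 note: yeast aged for seven days with compound at 30 °C before DHE staining; 100% = average MFI of all compound-treated wells on the plate with controls excluded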
MIN6 prolif-1 = inducers of beta-cell replication in MIN6 cells | MIN6 cells proliferation, ATPlite luminescence, 48 h; cells starved in 0.2% serum; 100% = growth in 10% serum | proliferation, % at 10 µM | hit rate 0.29% among 330,000 | AID 2380;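 active = compounds whose signal lies at least 3.5 SD above the mean of all wells on their plate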;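 note: 0% = DMSO-treated cells in low-serum medium and 100% = 10% serum control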
proKLK7 act = activates the human kallikrein-7 zymogen; activation, % at 7 µM; hit rate 0.9% among 370,000; P49862; purified proKLK7, EDANS-DABCYL substrate fluorescence; 100% is mature enzyme control, 0% vehicle;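 active = activation above the mean of all tested compounds plus 3 SD, computed per campaign excluding outliers beyond control limits, cut at about 13% in these data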
Target sequence (P49862 whole entry, looked up): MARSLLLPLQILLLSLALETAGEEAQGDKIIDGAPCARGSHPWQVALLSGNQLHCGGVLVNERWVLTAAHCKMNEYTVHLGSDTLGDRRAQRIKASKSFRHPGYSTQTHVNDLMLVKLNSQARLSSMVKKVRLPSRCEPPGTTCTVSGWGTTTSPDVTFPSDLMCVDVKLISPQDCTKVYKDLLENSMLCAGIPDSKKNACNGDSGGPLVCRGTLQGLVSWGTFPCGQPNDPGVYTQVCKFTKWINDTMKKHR
V-ATPase pHluor = regulators of yeast V-ATPase proton transport. S. cerevisiae, pHLuorin cytosolic pH fluorescence. response, % at 10 µM. hit rate 0.37% among 350,000; in the data active = response mostly above about 7.3%, no sharp cut-off; inactive = mostly below about 5.4%; note: actives read high
Rce1 inh = inhibitors of yeast Ras-converting enzyme | calls only | Q03530 | yeast membranes, quenched prenylated peptide cleavage fluorescence | AID 2563 | hit rate 0.27% among 290,000;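 active = fall in fluorescence gain of 50% or more versus controls, with final raw signal at or below 3038400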;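 note: plate controls were neutral control wells for no effect and wells lacking membranes for full effect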
Target sequence (Q03530 whole entry, looked up): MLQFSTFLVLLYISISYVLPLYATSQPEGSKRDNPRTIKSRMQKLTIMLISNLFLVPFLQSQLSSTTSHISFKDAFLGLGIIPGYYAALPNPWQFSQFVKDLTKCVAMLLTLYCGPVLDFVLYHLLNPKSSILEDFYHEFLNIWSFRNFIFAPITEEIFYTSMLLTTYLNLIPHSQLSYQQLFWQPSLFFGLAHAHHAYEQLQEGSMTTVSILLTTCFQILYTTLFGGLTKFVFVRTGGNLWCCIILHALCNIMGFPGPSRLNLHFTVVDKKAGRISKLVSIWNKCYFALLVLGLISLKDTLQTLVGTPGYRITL
T cell modulator = T cell immune modulators affecting CD8 T cell-vesicle binding; response (vesicle binding), % at 7 µM; AID 2052; 2C CD8+ T cell-vesicle binding, flow cytometry; hits give low values; hit rate 0.068% among 330,000;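 active = response, share of CD8 T cells binding vesicles, and their 90th percentile fluorescence all below set limits, cut at about 80% in these data, passing the limit was not always enough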;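 note: values below 100% mean blocked vesicle binding to the CD8+ T cells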
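Test system: purified 2C TCR transgenic mouse naive CD8+ T cells. Probe or stimulus: QL9-peptide-loaded Drosophila micro-vesicles bearing Ld, ICAM-1 and B7-1. Incubation: binding step 1.5 h, 37 °C, antibody labelling 20 min, ice. Measured by: flow cytometry of vesicle-bound cells.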
MIN6 prolif-2 = MIN6 beta-cell replication induction, confirmed | shares compounds with MIN6 prolif-1 | MIN6 beta-cell proliferation, ATPlite luminescence, 48 h; cells kept in 0.2% serum; scaled between 0.2% and 10% serum | proliferation increase, % at 50 µM | 920 tested, under 10 active | AID 463095;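 active = proliferation increase above 40% at any of the four tested concentrations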
Superoxide pick = yeast aging superoxide inhibition, cherry pick confirmation | shares compounds with Yeast superoxide | S. cerevisiae aging, superoxide DHE fluorescence; hits give low values | superoxide response (% of plate), % at 10 µM | hit rate 1% among 850 | AID 434994;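 active = superoxide signal below 65% of the plate average of sample wells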;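 note: cells aged with compound for 7 days at 30 degrees C before staining; 100% equals mean DHE fluorescence of all compound wells on the plate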
DHE fluor count = DHE fluorescence interference, counter-screen artifact. shares compounds with Yeast superoxide. S. cerevisiae BY4741, flow cytometry; hits give low values. fluorescence response, % at 10 µM. 850 tested, under 10 active. AID 435000;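 active = fluorescence response below 15%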;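 note: percent of the mean fluorescence averaged over all compound wells on the plate; lower means stronger quenching of DHE signal or ROS scavenging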
KLK7 act conf = proKLK7 activation, confirmation. shares compounds with proKLK7 act. purified proKLK7, EDANS-DABCYL substrate fluorescence; scaled: vehicle 0, mature enzyme 100. activation, % at 7 µM. hit rate 68% among 3,200. AID 686949;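 active = activation, as change over the incubation, above the mean of all tested compounds plus 3 SD, cut at about 13% in these data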
EDANS-DABCYL int = optically interferes with EDANS-DABCYL signal, flagging KLK7 hits; shares compounds with proKLK7 act; EDANS-DABCYL substrate fluorescence interference, no enzyme, 4 h; solvent 0%, active enzyme control 100%; activation, % at 7 µM; hit rate 80% among 3,200; AID 686952;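 active = activation above the all-compound mean plus 3 SD, ignoring values outside control-based bounds, cut at about 4.8% in these data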;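 note: value is the 4 h activation minus the activation read at time zero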
Starred values were filed as active, the others as inactive; i = inactive; . = no result given.

SMILES	Yeast superoxide	MIN6 prolif-1	proKLK7 act	V-ATPase pHluor	Rce1 inh	T cell modulator	MIN6 prolif-2	others
CC1CN(S(=O)(=O)c2ccc(C(=O)Nc3ccccc3F)cc2)CC(C)O1 (configuration not stated)	96	1	0	-1	.	257	.
CN1CCN(CC(O)COc2ccccc2)CC1 (configuration not stated)	92	-2	1	-3	.	284	.
CCc1c(-c2cccc(F)c2)ncn1CCc1ccccc1OC	.	.	0	.	.	.	.
O=C(c1ccncc1)N(c1ccc(N2CCOCC2)cc1)C(c1ccccc1)c1nc2ccccc2[nH]1 (configuration not stated)	.	.	3	.	.	.	.
Cc1ccc(NC(=O)NC(=O)COc2c(F)c(F)cc(F)c2F)c(C)c1	104	0	-1	3	.	124	.
CCC(C)(C)n1nnnc1CN(Cc1cc2cc(OC)c(OC)cc2[nH]c1=O)C1CCCC1	124	7.2*	16*	0	i	351	2	KLK7 act conf=-12;EDANS-DABCYL int=-8
CCCCNc1c(-c2ccc(SC(C)CC)c(OC)c2)nc2ccc(Cl)cn12 (configuration not stated)	81	-6	-21	7	.	232	.
C[C@@H](NCCc1ccc(O)cc1)[C@@H](O)c1ccc(O)cc1	105	-4	0	3	i	175	.
Cc1cc(CC(C)C)n(-c2nc3ccccc3c(=O)n2OCC(=O)N(C)C)n1	96	0	0	6	i	585	.
CCOCCCn1c(=NC(=O)c2cccs2)c(C#N)cc2c(=O)n3ccccc3nc21	122	14*	53*	-1	i	281	3	KLK7 act conf=-432;EDANS-DABCYL int=-326
CC(C)Cn1cc(C(=O)NCc2cccs2)c2c3ccccc3n(C)c2c1=O	62*	-2	0	-5	i	256	.	Superoxide pick=125;DHE fluor count=119
CC(C)=CCn1c2ccc(NC(=O)Nc3ccc(N(C)C)cc3)cc2c(=O)n1C	.	.	14*	.	.	.	.	KLK7 act conf=5;EDANS-DABCYL int=6.5*
CNc1nc(Oc2ccc(=O)n(C)n2)nc(N2CCOCC2)n1	110	11*	0	.	i	149	-2
NS(=O)(=O)c1ccc(S(=O)(=O)c2ccccc2)nc1	64*	-4	.	1	i	246	.	Superoxide pick=83;DHE fluor count=90
COC(=O)C1=C(C)N(Cc2cccc(C(F)(F)F)c2)C(=NCc2ccc(C(F)(F)F)cc2)NC1c1cccc(C(F)(F)F)c1 (configuration not stated)	.	.	0	.	.	.	.
O=C(CCCl)N1c2ccccc2C=Cc2ccccc21	.	.	-1	2	.	.	.
COc1ccc(OC)c(/C=N\NC(=O)c2ccc(-c3ccccc3)cc2)c1	97	1	-2	-1	i	188	.
COCCNC(=S)NN(c1ccccc1)c1ccccc1	94	9.0*	-1	0	i	267	-4
COc1ccc(-c2noc(C3CCCN(S(=O)(=O)c4cccc(Cl)c4C)C3)n2)cc1OC (configuration not stated)	88	-3	0	19	i	237	.
CC(=O)NCCC(=O)Nc1sc2c(c1-c1nc3ccccc3[nH]1)CCCC2	93	0	2	2	i	250	.
COC(=O)c1ccc(OC)c(OC2CCCC2)c1	100	6.6*	-1	7	.	814	3
CCN(CC)S(=O)(=O)c1ccc2c3c(cccc13)C(=O)N2	97	11*	23*	-1	i	0.0*	0	KLK7 act conf=15*;EDANS-DABCYL int=21*
CSCCC(NS(=O)(=O)c1ccc(C)cc1)C(=O)N1CCN(S(=O)(=O)c2ccc(F)cc2)CC1 (configuration not stated)	114	4	1	-1	i	331	.
CC(C)c1ccc(/C=C2\C(=O)N(CCN3CCOCC3)C(=S)N2C)cc1	99	-1	0	-5	i	291	.
O=C(CN1CCN(c2ccccn2)CC1)Nc1cc(C(F)(F)F)ccc1Cl	97	-3	0	0	i	240	.	Superoxide pick=107;DHE fluor count=133
SMILES	Yeast superoxide	MIN6 prolif-1	proKLK7 act	V-ATPase pHluor	Rce1 inh	T cell modulator	MIN6 prolif-2	others
O=C(Nc1ccc2nc3ccccc3nc2c1)c1ccc(Br)cc1	99	0	0	-35	i	312	.	Superoxide pick=93;DHE fluor count=113
c1ccc(-n2ncc3c(NCc4ccco4)ncnc32)cc1	87	-1	0	0	i	257	.	Superoxide pick=90;DHE fluor count=90
CCC(=O)Nc1c(OC(=O)CC)ccc2c(C)cc(=O)oc12	90	13*	273*	0	i	i	2	KLK7 act conf=256*;EDANS-DABCYL int=254*
Cc1cc(C)c2c(N)c3ccccc3nc2n1	99	7.5*	16*	3	i	366	-6	KLK7 act conf=70*;EDANS-DABCYL int=77*
O=C(NCCCn1ccnc1)/C(=C\c1cccs1)NC(=O)c1ccccc1	103	6.7*	0	1	i	296	2
CCCOC(=O)CSc1nnc(-c2ccc(Cl)cc2Cl)o1	99	2	0	0	i	586	.	Superoxide pick=101;DHE fluor count=88
O=S(=O)(CS(=O)(=O)c1ccc(Br)cc1)c1ccc(Br)cc1	.	.	0	.	.	.	.
COc1ccc(NC(=O)CN(C)C(=O)c2cc(-c3ccco3)nc3ccccc23)cc1	96	-3	-12	1	.	217	.
O=C(CN1CCN(c2ccccn2)CC1)Nc1cc(F)ccc1F	107	-1	0	0	i	593	.	Superoxide pick=103;DHE fluor count=100
Cc1c(CN2CCN(c3ncc(Cc4ccccc4)cn3)CC2)c(=O)n(-c2ccccc2)n1C	.	.	1	.	.	.	.
COc1cc(C)c(S(=O)(=O)N2CCCC2)cc1C(C)C	91	0	-1	3	i	470	.	Superoxide pick=92;DHE fluor count=90
CCOC(=O)C1=C(COC(=O)CNS(=O)(=O)c2c(F)cc(F)cc2Br)NC(=O)NC1C (configuration not stated)	.	.	0	-1	.	.	.
CCOC(=O)CC[C@@H]1CC[C@]2(CCCN(C(=O)C3CCCCC3)C2)O1	.	.	0	.	.	.	.
C=CCN=C1S/C(=C/c2ccc([N+](=O)[O-])cc2)C(=O)N1CC=C	60*	1	1	-2	i	110	.	Superoxide pick=77;DHE fluor count=89
